Source: publication PMC2843818 (Bioorganic & medicinal chemistry letters, 2010)
Each block holds one molecule with its values, some of them ahead of it.

What was measured:
human S1P3 = human S1P3 (Homo sapiens, UniProt Q99500); test: Calcium mobilization Gi assay, S1P3; assay type: cell-based; conditions: for EC50 S1P3: calcium mobilization Gi assay, whole cell
hS1P1 [1] = molecular target: T1, hS1P1 (Homo sapiens, UniProt P21453); test: Calcium mobilization Gi assay, S1P1; assay type: cell-based; conditions: for EC50 S1P1: calcium mobilization Gi assay, whole cell
T1 sequence (P21453 whole entry): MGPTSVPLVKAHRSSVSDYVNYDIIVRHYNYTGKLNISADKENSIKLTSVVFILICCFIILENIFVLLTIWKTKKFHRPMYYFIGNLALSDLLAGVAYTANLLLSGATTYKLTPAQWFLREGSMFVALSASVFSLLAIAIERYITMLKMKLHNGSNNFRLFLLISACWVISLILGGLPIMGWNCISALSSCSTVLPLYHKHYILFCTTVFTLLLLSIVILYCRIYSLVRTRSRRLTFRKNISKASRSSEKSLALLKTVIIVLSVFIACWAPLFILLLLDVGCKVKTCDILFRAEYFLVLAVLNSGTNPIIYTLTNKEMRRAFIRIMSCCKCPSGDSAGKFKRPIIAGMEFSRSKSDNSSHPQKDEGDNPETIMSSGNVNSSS

hS1P1 [2] = molecular target: T1, hS1P1; test: Calcium mobilization Gq assay, S1P1; assay type: cell-based; conditions: for EC50 S1P1: calcium mobilization Gq assay, whole cell
lymphopenia = test: Mouse lymphopenia; assay type: in vivo; conditions: for duration of sustained lymphopenia: mouse PK/PD study
Method in brief: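 Mouse PK/PD study with single doses of test compound at 1 or 2 mg/kg. Lymphopenia was followed over time to find how long it lasted. Pharmacokinetics were measured in parallel: oral bioavailability, half-life, clearance, volume, and percent in vivo phosphorylation.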

Sequence of human S1P3 (Q99500 whole entry): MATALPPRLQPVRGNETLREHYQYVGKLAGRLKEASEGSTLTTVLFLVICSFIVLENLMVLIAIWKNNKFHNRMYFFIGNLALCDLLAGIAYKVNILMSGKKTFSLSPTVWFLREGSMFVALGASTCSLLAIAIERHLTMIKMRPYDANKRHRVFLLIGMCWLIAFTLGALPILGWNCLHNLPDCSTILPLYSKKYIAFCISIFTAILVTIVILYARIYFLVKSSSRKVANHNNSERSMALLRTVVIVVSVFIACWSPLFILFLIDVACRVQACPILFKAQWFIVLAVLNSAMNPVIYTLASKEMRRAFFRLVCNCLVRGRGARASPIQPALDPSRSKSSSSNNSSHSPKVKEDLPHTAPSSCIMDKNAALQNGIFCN

fold less potent at S1P3 than (S)-FTY720-P (human S1P3; Gi assay): 2 fold
fold less potent at S1P1 than (S)-FTY720-P (hS1P1 [1]; Gi assay): 6 fold
SMILES: CCCCCCCCc1ccc2c(c1)CC[C@@H](C(N)(CO)COP(=O)(O)O)C2 (single isomer, unassigned) [(2’R)-3-P isomer 1]

EC50 S1P3 (human S1P3): not active
SMILES: CCCCCCCCc1ccc2c(c1)CC[C@@H](C(N)(CO)COP(=O)(O)O)C2 (single isomer, unassigned) [(2’R)-3-P isomer 2]

EC50 S1P1 (hS1P1 [2]): very active
SMILES: CCCCCCCCc1ccc2c(c1)CC[C@@H]([C@@](C)(N)COP(=O)(O)O)C2 [(2R, 2’R)-6]

SMILES: CCCCCCCCc1ccc2c(c1)CC[C@H]([C@@](C)(N)CO)C2 [(2R, 2’S)-5, (−)-(R)-2-amino-2-((S)-6-octyl-1,2,3,4-tetrahydronaphthalen-2-yl) propan-1-ol]
duration of sustained lymphopenia (lymphopenia; 1 mg/kg dose): one-week

selectivity of S1P1 over S1P3 (hS1P1 [2]; Gq assay, compared to FTY720): moderate selectivity
EC50 S1P1 (hS1P1 [2]): very active
SMILES: CCCCCCCCc1ccc2c(c1)CC[C@H]([C@@](C)(N)COP(=O)(O)O)C2 [(2R, 2’S)-6]

SMILES: CCCCCCCCc1ccc2c(c1)CC[C@@H]([C@](C)(N)CO)C2 [(2S, 2’R)-5]
ED50 (lymphopenia; Mus musculus, read-out: Mouse Lymphopenia ED50): > 5 mg/kg
Mouse Lymphopenia ED50 (lymphopenia): not active

EC50 S1P3 (human S1P3): no activity
S1P1/S1P3 selectivity (hS1P1 [1]; Gi assay): great S1P1/S1P3 selectivity
EC50 S1P1 (hS1P1 [1]): significantly less active
SMILES: CCCCCCCCc1ccc2c(c1)CC[C@@H]([C@](C)(N)COP(=O)(O)O)C2 [(2S, 2’R)-6]

SMILES: CCCCCCCCc1ccc2c(c1)CC[C@H]([C@](C)(N)CO)C2 [(2S, 2’S)-5]
Mouse Lymphopenia ED50 (lymphopenia): not active

EC50 S1P1 (hS1P1 [2]): not active
EC50 S1P3 (human S1P3): no activity
S1P1/S1P3 selectivity (hS1P1 [1]; Gi assay): great S1P1/S1P3 selectivity
EC50 S1P1 (hS1P1 [1]): significantly less active
SMILES: CCCCCCCCc1ccc2c(c1)CC[C@H]([C@](C)(N)COP(=O)(O)O)C2 [(2S, 2’S)-6]

SMILES: CCCCCCCCc1ccc2c(c1)CC[C@@H](C(N)(CO)CO)C2 [(2’R)-3]
duration of sustained lymphopenia (lymphopenia; 2 mg/kg dose): 72 h

EC50 S1P1 (hS1P1 [2]): not active
EC50 S1P3 (human S1P3): not active
SMILES: CCCCCCCCc1ccc(CC[C@@](N)(CO)COP(=O)(O)O)cc1 [(R)-FTY720-P, reference compound]
